Source: ChEMBL document CHEMBL5032510, “Identification of Novel Fused Heteroaromatics-Based MALT1 Inhibitors by High-Throughput Screening to Treat B Cell Lymphoma” (J Med Chem, 2021)
Calls of active or inactive are those of the source. The rule behind the calls is not given here.

Experiments:
[1] = target: T1, Mucosa-associated lymphoid tissue lymphoma translocation protein 1 (Homo sapiens, UniProt Q9UDY8); assay: Inhibition of N-terminal his-tagged GCN4 leucine zipper fused human MALT1 […] expressed in Escherichia coli using Ac-LVSR-AMC as substrate by HTS assay
T1 sequence (Q9UDY8 whole entry): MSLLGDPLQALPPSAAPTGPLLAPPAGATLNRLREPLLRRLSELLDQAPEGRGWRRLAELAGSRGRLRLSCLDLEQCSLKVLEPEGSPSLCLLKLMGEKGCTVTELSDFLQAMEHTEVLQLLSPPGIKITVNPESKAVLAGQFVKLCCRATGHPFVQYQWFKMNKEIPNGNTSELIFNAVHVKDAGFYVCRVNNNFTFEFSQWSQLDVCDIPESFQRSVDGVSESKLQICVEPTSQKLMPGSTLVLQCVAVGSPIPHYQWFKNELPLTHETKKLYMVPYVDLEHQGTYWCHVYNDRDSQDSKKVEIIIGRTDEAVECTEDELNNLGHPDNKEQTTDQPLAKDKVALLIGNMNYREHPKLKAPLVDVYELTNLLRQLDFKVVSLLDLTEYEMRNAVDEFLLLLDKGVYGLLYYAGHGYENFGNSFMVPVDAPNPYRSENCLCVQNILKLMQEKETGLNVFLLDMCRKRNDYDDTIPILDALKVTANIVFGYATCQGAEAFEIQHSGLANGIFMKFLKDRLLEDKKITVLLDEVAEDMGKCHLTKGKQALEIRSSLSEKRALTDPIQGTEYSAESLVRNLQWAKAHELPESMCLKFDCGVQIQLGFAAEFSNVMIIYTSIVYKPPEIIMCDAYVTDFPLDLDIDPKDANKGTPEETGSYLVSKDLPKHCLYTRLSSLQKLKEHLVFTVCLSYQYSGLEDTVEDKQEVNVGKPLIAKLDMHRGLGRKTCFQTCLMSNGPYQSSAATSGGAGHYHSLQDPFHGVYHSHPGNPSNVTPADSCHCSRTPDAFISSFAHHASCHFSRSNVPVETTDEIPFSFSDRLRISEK

[2] = Antiproliferative activity against human HBL1 cells assessed as inhibition of cell growth incubated for 72 hrs by Celltiter-Glo luminescent assay; assay type: functional
In short: (§1)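 Exponentially growing cells were seeded at 1 × 10⁴ per 100 μL. HBL-1 and TMD8 were kept in RPMI with 10% FBS, 2 mM glutamine and 10 mM HEPES; OCI-LY1 in Iscove's medium with 20% FBS; all at 37 °C and 5% CO2. Cells were exposed to DMSO or 2-fold serial dilutions from 100 μM for 72 h, in triplicate on one plate. CellTiter-Glo luminescence was read after 1 h. Growth inhibition was calculated against control, accounting for initial cell number, and GI50 was fitted.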

[3] = system: OCI-Ly1; assay: Antiproliferative activity against human OCI-Ly1 cells assessed as inhibition of cell growth incubated for 72 hrs by Celltiter-Glo luminescent assay; assay type: functional; in short: as §1
[4] = system: TMD8; assay: Antiproliferative activity against human TMD8 cells assessed as inhibition of cell growth incubated for 72 hrs by Celltiter-Glo luminescent assay; assay type: functional; in short: as §1

COC(=O)c1ccc2c(=O)[nH]c3c(C(=O)Nc4cc(Cl)cc(Cl)c4)sc(=S)n3c2c1
IC50 [1]: 2.5 µM

O=C(Nc1cc(Cl)cc(Cl)c1)c1sc(=S)n2c1[nH]c(=O)c1ccc(Cl)cc12
IC50 [1]: 7.4 µM

Cc1ccc(NC(=O)c2sc(=S)n3c2[nH]c(=O)c2cc(C)ccc23)c(C)c1
IC50 [1]: 7.16 µM
GI50 [2]: 20.4 µM
Activity [3]: inactive
GI50 [4]: 15.6 µM

COc1ccc(OC)c(NC(=O)c2sc(=S)n(-c3cccc(C#N)c3)c2NC(=O)CCl)c1
IC50 [1]: 5.5 µM
GI50 [2]: 1.7 µM
GI50 [3]: 11.8 µM
GI50 [4]: 1.6 µM

CCc1ccc(NC(=O)c2sc(=S)n3c2[nH]c(=O)c2ccccc23)cc1
IC50 [1]: > 25 µM

CCc1ccccc1NC(=O)c1sc(=S)n2c1[nH]c(=O)c1cc(C)ccc12
IC50 [1]: 18.5 µM
GI50 [2]: 31.3 µM
GI50 [3]: 31.3 µM
GI50 [4]: 31.3 µM

Cc1ccc(NC(=O)Nc2ccc3nc(N4CCN(C)CC4)cc(C)c3c2)cc1Cl
IC50 [1]: 16.6 µM
GI50 [2]: 5.56 µM
GI50 [3]: 11.2 µM
GI50 [4]: 5.56 µM

COc1ccc(OC)c(NC(=O)c2sc(=S)n3c2[nH]c(=O)c2cc(F)c(F)cc23)c1
IC50 [1]: 11.6 µM

Cc1ccc(NC(=O)c2sc(=S)n3c2[nH]c(=O)c2cc(Br)ccc23)c(C)c1
IC50 [1]: 6.4 µM
GI50 [2]: 17 µM
GI50 [3]: 26 µM
GI50 [4]: 10 µM

O=C(Nc1ccc([N+](=O)[O-])cc1)c1sc(=S)n2c1[nH]c(=O)c1ccc(Cl)cc12
IC50 [1]: 2.6 µM

O=C(O)c1cccc(NC(=O)c2sc(=S)n3c2[nH]c(=O)c2cc(Br)ccc23)c1
IC50 [1]: 14.9 µM
GI50 [2]: 12.4 µM
GI50 [3]: 23.7 µM
GI50 [4]: 23.7 µM

Cc1ccc2c(c1)c(=O)[nH]c1c(C(=O)Nc3cc(Cl)ccc3C)sc(=S)n12
IC50 [1]: 3.4 µM
GI50 [2]: 14 µM
GI50 [3]: 23 µM
GI50 [4]: 8 µM

COc1ccccc1CNC(=O)c1sc(=S)n2c1[nH]c(=O)c1cc(Cl)ccc12
IC50 [1]: 6 µM
GI50 [2]: 40 µM
Activity [3]: inactive
GI50 [4]: 40 µM

Cc1ccc(S(=O)(=O)C2=C(O)C(=O)N(Cc3ccc(F)cc3)C2c2ccc(C(C)C)cc2)cc1 (stereo not drawn)
IC50 [1]: 13 µM

CSc1ccc2c(c1)N(CCC1CCCCN1C)c1ccccc1S2 (stereo not drawn) [THIORIDAZINE]
IC50 [1]: 4.1 µM
GI50 [2]: 6.6 µM
GI50 [3]: 13.4 µM
GI50 [4]: 5.9 µM

COc1ccc(OC)c(NC(=O)c2sc(=S)n3c2[nH]c(=O)c2ccccc23)c1
IC50 [1]: > 25 µM

CCc1ccccc1NC(=O)c1sc(=S)n2c1[nH]c(=O)c1ccc(C(=O)OC)cc12
IC50 [1]: 3.2 µM

O=C(Nc1cccc(F)c1)c1sc(=S)n2c1[nH]c(=O)c1cc(Br)ccc12
IC50 [1]: 16.1 µM
GI50 [2]: 17.1 µM
GI50 [3]: 17.1 µM
GI50 [4]: 17.1 µM

COc1ccc(OC)c(NC(=O)c2sc(=S)n3c2[nH]c(=O)c2ccc(F)cc23)c1
IC50 [1]: 17 µM

O=C(Nc1ccc(Cl)c(Cl)c1)c1sc(=S)n2c1[nH]c(=O)c1ccccc12
IC50 [1]: > 25 µM

O=C(Nc1ccc(Cl)cc1)c1sc(=S)n2c1[nH]c(=O)c1ccccc12
IC50 [1]: > 25 µM

COc1ccc(OC)c(NC(=O)c2sc(=S)n(-c3cccc(F)c3)c2NC(=O)CCl)c1
IC50 [1]: 3.8 µM
GI50 [2]: 1.6 µM
GI50 [3]: 12.1 µM
GI50 [4]: 1.5 µM

COC(=O)c1ccc2c(=O)[nH]c3c(C(=O)Nc4cccc(Cl)c4[N+](=O)[O-])sc(=S)n3c2c1
IC50 [1]: 3 µM

COc1ccc(OC)c(NC(=O)c2sc(=S)n3c2[nH]c(=O)c2ccc(OC)cc23)c1
IC50 [1]: > 25 µM

COC(=O)c1ccc2c(=O)[nH]c3c(C(=O)Nc4ccc(F)cc4F)sc(=S)n3c2c1
IC50 [1]: 12.2 µM
GI50 [2]: 14.2 µM
GI50 [3]: 21.6 µM
GI50 [4]: 28.2 µM

O=C(O)c1cccc(NC(=O)c2sc(=S)n3c2[nH]c(=O)c2ccc(Cl)cc23)c1
IC50 [1]: 8.36 µM
GI50 [2]: 22.8 µM
GI50 [3]: 22.8 µM
GI50 [4]: 22.8 µM

CCc1ccccc1NC(=O)c1sc(=S)n2c1[nH]c(=O)c1ccc(Cl)cc12
IC50 [1]: 5.1 µM

COC(=O)c1ccc2c(=O)[nH]c3c(C(=O)Nc4cc(OC)ccc4OC)sc(=S)n3c2c1
IC50 [1]: 5.3 µM
GI50 [2]: 6.7 µM
GI50 [3]: 13.4 µM
GI50 [4]: 7 µM

COC(=O)c1ccc2c(=O)[nH]c3c(C(=O)Nc4ccccc4C)sc(=S)n3c2c1
IC50 [1]: 14.5 µM
GI50 [2]: 13.1 µM
GI50 [3]: 15 µM
GI50 [4]: 15 µM

COC(=O)c1ccc2c(=O)[nH]c3c(C(=O)Nc4ccc(Cl)cc4)sc(=S)n3c2c1
IC50 [1]: 5.1 µM
GI50 [2]: 14.8 µM
GI50 [3]: 18.6 µM
GI50 [4]: 4.4 µM

Cc1ccc(Cl)cc1NC(=O)c1sc(=S)n2c1[nH]c(=O)c1cc3c(cc12)OCO3
IC50 [1]: 3.6 µM
GI50 [2]: 32 µM
GI50 [3]: 48 µM
GI50 [4]: 12 µM

O=C(NCc1ccco1)c1sc(=S)n2c1[nH]c(=O)c1cc(Br)ccc12
IC50 [1]: 5.2 µM
GI50 [2]: 13.2 µM
GI50 [3]: 36.8 µM
GI50 [4]: 16.2 µM

COc1ccc(OC)c(NC(=O)c2sc(=S)n3c2[nH]c(=O)c2cc(Cl)ccc23)c1
IC50 [1]: 3.2 µM
GI50 [2]: 14 µM
GI50 [3]: 28.1 µM
GI50 [4]: 12.4 µM

COc1ccc(OC)c(NC(=O)c2sc(=S)n(-c3cccc(C(F)(F)F)c3)c2NC(=O)CCl)c1
IC50 [1]: 3.2 µM
GI50 [2]: 2.2 µM
GI50 [3]: 13.3 µM
GI50 [4]: 1.3 µM

COc1cccc(NC(=O)c2sc(=S)n3c2[nH]c(=O)c2ccccc23)c1
IC50 [1]: > 25 µM

Cc1ccc2c(c1)c(=O)[nH]c1c(C(=O)Nc3ccccc3C)sc(=S)n12
IC50 [1]: 21.1 µM
GI50 [2]: 24.7 µM
GI50 [4]: 24.7 µM

COc1ccc(OC)c(NC(=O)c2sc(=S)n3c2[nH]c(=O)c2cc(OC)c(OC)cc23)c1
IC50 [1]: > 25 µM

COc1ccc(OC)c(NC(=O)c2sc(=S)n(-c3ccc(Cl)cc3)c2NC(=O)CCl)c1
IC50 [1]: 7 µM
GI50 [2]: 1.5 µM
GI50 [3]: 13 µM
GI50 [4]: 1 µM

Cc1ccccc1NC(=O)c1sc(=S)n2c1[nH]c(=O)c1ccc(Cl)cc12
IC50 [1]: 11 µM

O=C(Nc1cccc(F)c1)c1sc(=S)n2c1[nH]c(=O)c1ccc(Cl)cc12
IC50 [1]: 5.53 µM
GI50 [2]: 16.8 µM
GI50 [3]: 12.4 µM
GI50 [4]: 16.8 µM

O=C(Nc1cc(Cl)cc(Cl)c1)c1sc(=S)n2c1[nH]c(=O)c1cc(Br)ccc12
IC50 [1]: 3.3 µM
GI50 [2]: 18.4 µM
GI50 [3]: 20.2 µM
GI50 [4]: 3.9 µM

O=C(Nc1ccccc1)c1sc(=S)n2c1[nH]c(=O)c1ccccc12
IC50 [1]: > 25 µM

COC(=O)c1ccc2c(=O)[nH]c3c(C(=O)Nc4ccc(-c5ccccc5)cc4)sc(=S)n3c2c1
IC50 [1]: 6.4 µM
GI50 [2]: 16 µM
GI50 [3]: 34 µM
GI50 [4]: 23 µM

O=C(Nc1ccc([N+](=O)[O-])cc1)c1sc(=S)n2c1[nH]c(=O)c1ccccc12
IC50 [1]: 6.7 µM
GI50 [2]: 14.3 µM
GI50 [3]: 21 µM
GI50 [4]: 4 µM

COc1ccc(OC)c(NC(=O)c2sc(=S)n3c2[nH]c(=O)c2ccc(Br)cc23)c1
IC50 [1]: 18.8 µM

COc1ccc(NC(=O)c2sc(=S)n3c2[nH]c(=O)c2ccccc23)cc1
IC50 [1]: > 25 µM

Cc1ccccc1C1CCN(c2ccc(NC(=O)c3ccc(Cl)cc3)c(C(=O)O)c2)C1 (stereo not drawn)
IC50 [1]: 12 µM

CCc1ccccc1NC(=O)c1sc(=S)n2c1[nH]c(=O)c1ccccc12
IC50 [1]: 14.7 µM

COc1ccccc1NC(=O)c1sc(=S)n2c1[nH]c(=O)c1ccccc12
IC50 [1]: > 25 µM

COC(=O)c1ccc2c(=O)[nH]c3c(C(=O)Nc4ccc([N+](=O)[O-])cc4)sc(=S)n3c2c1
IC50 [1]: 4.3 µM

COc1cccc(CNC(=O)c2sc(=S)n3c2[nH]c(=O)c2cc(Cl)ccc23)c1
IC50 [1]: 12.8 µM
GI50 [2]: 28.2 µM
GI50 [4]: 21.6 µM

CCc1ccccc1NC(=O)c1sc(=S)n2c1[nH]c(=O)c1cc(F)c(F)cc12
IC50 [1]: 5.2 µM

O=C(Nc1ccccc1Cl)c1sc(=S)n2c1[nH]c(=O)c1ccccc12
IC50 [1]: 20.4 µM

COC(=O)c1ccc2c(=O)[nH]c3c(C(=O)Nc4ccc(Cl)c(Cl)c4)sc(=S)n3c2c1
IC50 [1]: 6.9 µM

COc1ccccc1NC(=O)c1sc(=S)n2c1[nH]c(=O)c1ccc(Br)cc12
IC50 [1]: 7.7 µM

COc1ccc(OC)c(NC(=O)c2sc(=S)n3c2[nH]c(=O)c2cc(OC)ccc23)c1
IC50 [1]: > 25 µM

CCc1ccccc1NC(=O)c1sc(=S)n2c1[nH]c(=O)c1cc(Br)ccc12
IC50 [1]: 4.4 µM

O=C(Nc1cccc(Cl)c1[N+](=O)[O-])c1sc(=S)n2c1[nH]c(=O)c1ccc(Cl)cc12
IC50 [1]: 4.4 µM

CC(C)c1ccc(S(=O)(=O)Nc2ccc(N3CCC(Cc4ccccc4)CC3)cc2C(=O)O)cc1
IC50 [1]: 12.3 µM
